ChEMBL document CHEMBL4689842, “EUbOPEN Chemogenomics Library wave 1” (2021)

Tested on: U2OS
Test: Multiplex assay against U2OS
Assay type: toxicity, cell-based
Details: human
Procedure, shortened: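 Values for tubulin, mitochondrial-mass and membrane-permeability phenotypes are per cents of cells with healthy nuclei. These cells were identified by CellPathfinder machine-learning gating of live cells that had been stained at seeding with Hoechst33342, BioTracker Green Microtubule Cytoskeleton Dye, MitoTracker Red and Annexin V Alexa Fluor 680 and imaged on a CQ1 microscope at 37°C and 5% CO2 after compound addition. The gating first set Hoechst high-intensity objects apart from normal cells, then split normal cells into healthy, pyknosed or fragmented nuclei, and pyknosed cells into mitotic or apoptotic.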

[1] = 12 h, 1 µM, compound concentration 1 uM, replicate 1
[2] = 12 h, 1 µM, compound concentration 1 uM, replicate 2
[3] = 12 h, 10 µM, compound concentration 10 uM, replicate 1
[4] = 12 h, 10 µM, compound concentration 10 uM, replicate 2
[5] = 24 h, 1 µM, compound concentration 1 uM, replicate 1
[6] = 24 h, 1 µM, compound concentration 1 uM, replicate 2
[7] = 24 h, 10 µM, compound concentration 10 uM, replicate 1
[8] = 24 h, 10 µM, compound concentration 10 uM, replicate 2
[9] = 48 h, 1 µM, compound concentration 1 uM, replicate 1
[10] = 48 h, 1 µM, compound concentration 1 uM, replicate 2
[11] = 48 h, 10 µM, compound concentration 10 uM, replicate 1
[12] = 48 h, 10 µM, compound concentration 10 uM, replicate 2

In the case of `CN(C)C(=O)N[C@H]1CC[C@H](CCN2CCN(c3cccc(Cl)c3Cl)CC2)CC1.Cl` [CARIPRAZINE HYDROCHLORIDE], the “Population Apoptotic (%)” value [1] is reported as 20%, the “Population Fragmented Nuclei (%)” value [1] is reported as 14% and the “Population Healthy Nuclei (%)” value [1] is reported as 79%. For the same compound, the “Population Hoechst High Intensity Objects (%)” value [1] was 8%, the “Population Membrane Permeable-Phenotype (%)” value [1] was 4% and the “Population Mitotic Cells (%)” value [1] was 80%. For the same compound, the “Population Normal (%)” value [1] was 91%, the “Population Pyknosed Nuclei (%)” value [1] was 6% and the “Population Tubulin-Different-Phenotype (%)” value [1] was 14%. The “Total Cell Count” value [1] was 84, the “Population Apoptotic (%)” value [2] was 60% and the “Population Fragmented Nuclei (%)” value [2] was 7%. For the same compound, the “Population Healthy Nuclei (%)” value [2] was 84%, the “Population Hoechst High Intensity Objects (%)” value [2] was 6% and the “Population Membrane Permeable-Phenotype (%)” value [2] was 6%. For the same compound, the “Population Mitochondria Different-Phenotype (%)” value [2] was 29%, the “Population Mitotic Cells (%)” value [2] was 40% and the “Population Normal (%)” value [2] was 93%. For the same compound, the “Population Pyknosed Nuclei (%)” value [2] was 8%, the “Population Tubulin-Different-Phenotype (%)” value [2] was 22% and the “Total Cell Count” value [2] was 61. The “Population Apoptotic (%)” value [3] was 50%, the “Population Fragmented Nuclei (%)” value [3] was 15% and the “Population Healthy Nuclei (%)” value [3] was 59%. The “Population Hoechst High Intensity Objects (%)” value [3] was 8%, the “Population Membrane Permeable-Phenotype (%)” value [3] was 14% and the “Population Mitochondria Different-Phenotype (%)” value [3] was 97%. For the same compound, the “Population Mitotic Cells (%)” value [3] was 50%, the “Population Normal (%)” value [3] was 91% and the “Population Tubulin-Different-Phenotype (%)” value [3] was 100%. For the same compound, the “Total Cell Count” value [3] was 78, the “Population Apoptotic (%)” value [4] was 36% and the “Population Fragmented Nuclei (%)” value [4] was 17%. For the same compound, the “Population Healthy Nuclei (%)” value [4] was 57%, the “Population Hoechst High Intensity Objects (%)” value [4] was 3% and the “Population Membrane Permeable-Phenotype (%)” value [4] was 47%. For the same compound, the “Population Mitochondria Different-Phenotype (%)” value [4] was 95%, the “Population Mitotic Cells (%)” value [4] was 63% and the “Population Normal (%)” value [4] was 96%. For the same compound, the “Population Pyknosed Nuclei (%)” value [4] was 25%, the “Population Tubulin-Different-Phenotype (%)” value [4] was 95% and the “Total Cell Count” value [4] was 79. For the same compound, the “Population Apoptotic (%)” value [5] was 41%, the “Population Fragmented Nuclei (%)” value [5] was 13% and the “Population Healthy Nuclei (%)” value [5] was 73%. The “Population Hoechst High Intensity Objects (%)” value [5] was 9%, the “Population Membrane Permeable-Phenotype (%)” value [5] was 4% and the “Population Mitochondria Different-Phenotype (%)” value [5] was 17%. For the same compound, the “Population Mitotic Cells (%)” value [5] was 58%, the “Population Normal (%)” value [5] was 90% and the “Population Pyknosed Nuclei (%)” value [5] was 13%. The “Population Tubulin-Different-Phenotype (%)” value [5] was 8%, the “Total Cell Count” value [5] was 102 and the “Population Apoptotic (%)” value [6] was 66%. For the same compound, the “Population Fragmented Nuclei (%)” value [6] was 6%, the “Population Healthy Nuclei (%)” value [6] was 84% and the “Population Hoechst High Intensity Objects (%)” value [6] was 4%. The “Population Membrane Permeable-Phenotype (%)” value [6] was 7%, the “Population Mitochondria Different-Phenotype (%)” value [6] was 22% and the “Population Mitotic Cells (%)” value [6] was 33%. For the same compound, the “Population Normal (%)” value [6] was 95%, the “Population Pyknosed Nuclei (%)” value [6] was 9% and the “Population Tubulin-Different-Phenotype (%)” value [6] was 14%. For the same compound, the “Total Cell Count” value [6] was 67, the “Population Apoptotic (%)” value [7] was 57% and the “Population Fragmented Nuclei (%)” value [7] was 13%. For the same compound, the “Population Healthy Nuclei (%)” value [7] was 57%, the “Population Hoechst High Intensity Objects (%)” value [7] was 13% and the “Population Membrane Permeable-Phenotype (%)” value [7] was 28%. For the same compound, the “Population Mitochondria Different-Phenotype (%)” value [7] was 97%, the “Population Mitotic Cells (%)” value [7] was 42% and the “Population Normal (%)” value [7] was 86%. For the same compound, the “Population Pyknosed Nuclei (%)” value [7] was 28%, the “Total Cell Count” value [7] was 84 and the “Population Apoptotic (%)” value [8] was 94%. The “Population Fragmented Nuclei (%)” value [8] was 23%, the “Population Healthy Nuclei (%)” value [8] was 55% and the “Population Hoechst High Intensity Objects (%)” value [8] was 3%. For the same compound, the “Population Membrane Permeable-Phenotype (%)” value [8] was 42%, the “Population Mitochondria Different-Phenotype (%)” value [8] was 95% and the “Population Mitotic Cells (%)” value [8] was 5%. For the same compound, the “Population Normal (%)” value [8] was 96%, the “Population Pyknosed Nuclei (%)” value [8] was 20% and the “Population Tubulin-Different-Phenotype (%)” value [8] was 95%. The “Total Cell Count” value [8] was 87, the “Population Apoptotic (%)” value [9] was 27% and the “Population Fragmented Nuclei (%)” value [9] was 9%. For the same compound, the “Population Hoechst High Intensity Objects (%)” value [9] was 6%, the “Population Membrane Permeable-Phenotype (%)” value [9] was 0% and the “Population Mitochondria Different-Phenotype (%)” value [9] was 12%. The “Population Mitotic Cells (%)” value [9] was 72%, the “Population Normal (%)” value [9] was 93% and the “Population Pyknosed Nuclei (%)” value [9] was 8%. The “Population Tubulin-Different-Phenotype (%)” value [9] was 7%, the “Total Cell Count” value [9] was 140 and the “Population Apoptotic (%)” value [10] was 50%. The “Population Fragmented Nuclei (%)” value [10] was 6%, the “Population Healthy Nuclei (%)” value [10] was 82% and the “Population Hoechst High Intensity Objects (%)” value [10] was 2%. The “Population Membrane Permeable-Phenotype (%)” value [10] was 9%, the “Population Mitochondria Different-Phenotype (%)” value [10] was 15% and the “Population Mitotic Cells (%)” value [10] was 50%. For the same compound, the “Population Normal (%)” value [10] was 97%, the “Population Pyknosed Nuclei (%)” value [10] was 10% and the “Population Tubulin-Different-Phenotype (%)” value [10] was 13%. The “Total Cell Count” value [10] was 94, the “Population Apoptotic (%)” value [11] was 79% and the “Population Fragmented Nuclei (%)” value [11] was 12%. The “Population Healthy Nuclei (%)” value [11] was 59%, the “Population Hoechst High Intensity Objects (%)” value [11] was 13% and the “Population Membrane Permeable-Phenotype (%)” value [11] was 26%. The “Population Mitochondria Different-Phenotype (%)” value [11] was 96%, the “Population Mitotic Cells (%)” value [11] was 20% and the “Population Normal (%)” value [11] was 86%. For the same compound, the “Population Pyknosed Nuclei (%)” value [11] was 27%, the “Population Tubulin-Different-Phenotype (%)” value [11] was 96% and the “Total Cell Count” value [11] was 101. The “Population Apoptotic (%)” value [12] was 70%, the “Population Fragmented Nuclei (%)” value [12] was 20% and the “Population Healthy Nuclei (%)” value [12] was 53%. For the same compound, the “Population Hoechst High Intensity Objects (%)” value [12] was 2%, the “Population Membrane Permeable-Phenotype (%)” value [12] was 42% and the “Population Mitochondria Different-Phenotype (%)” value [12] was 89%. For the same compound, the “Population Mitotic Cells (%)” value [12] was 29%, the “Population Normal (%)” value [12] was 97% and the “Population Pyknosed Nuclei (%)” value [12] was 25%. For the same compound, the “Population Tubulin-Different-Phenotype (%)” value [12] was 82% and the “Total Cell Count” value [12] was 108.
